From ChEMBL document CHEMBL5715959, “Inhibition of histone methyltransferase EZH2 in Schistosoma mansoni in vitro by GSK343 reduces egg laying and decreases the expression of genes implicated in DNA replication and noncoding RNA metabolism” (2018) come the findings set out here.

Activity calls are given as the source filed them. The rule behind the calls is not given here.

Assay [1] deals with Schistosoma mansoni. Briefly: Antischistosomal activity against adult Schistosoma mansoni assessed as decreased motility at 20 uM incubated for 48 hrs by inverted microscope analysis relative to control. Format: functional. More on the design: scale not given: the % may be the effect or the level left. In outline: (§1)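 Paired adult worms were cultured in RPMI/10% FBS with antibiotics at 37°C, 5% CO2, with GSK343 or 0.1% DMSO. They were viewed by inverted microscope at 3, 6, 12, 24 and 48 h. Motility was scored on a 0–3 scale (3 full movement, 1.5 partial or immobile but alive, 0 dead); death meant no movement over more than 2 min. Pairing was recorded. Three experiments, each with 10 pairs; mean ± SD.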

The subject of assay [2] is Schistosoma mansoni. Briefly: Antischistosomal activity against Schistosoma mansoni assessed as change in size at 20 uM incubated for 24 hrs by scanning electron microscopy analysis. It counts as functional, organism-based. Summed up:
(§2)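 Newly transformed schistosomula were held 16 h in M169 with 2% FBS, serotonin, hypoxanthine, hydrocortisone, triiodothyronine and antibiotics at 37°C, 5% CO2, at 2,000 per well. They were then exposed to 20 μM GSK343 or 0.1% DMSO for 24 and 48 h. Fixation was modified Karnovsky (pH 7.4) with 1% osmium post-fix, then ethanol dehydration, critical-point drying, gold coating and SEM. Lengths came from three experiments, each with 20 schistosomula.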

Assay [3] has as its system Schistosoma mansoni. Briefly: Antischistosomal activity against adult Schistosoma mansoni assessed as reduction in pairing of couples at 20 uM incubated for 48 hrs by inverted microscope analysis relative to control. Format: functional. Also noted: scale not given: the % may be the effect or the level left. In outline:
as §1

The test system of assay [4] is Schistosoma mansoni. Briefly: Antischistosomal activity against adult male Schistosoma mansoni assessed as lesions of tegument around tubercles at 20 uM incubated for 48 hrs by scanning electron microscopy analysis. It counts as functional, organism-based. Summed up: (§3)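 Adult couples were taken by perfusion into supplemented RPMI, one couple per well, and adapted 2 h at 37°C, 5% CO2. They were exposed to 20 μM GSK343 or 0.1% DMSO for 24 and 48 h. Fixation used modified Karnovsky with osmium post-fix, followed by ethanol dehydration, critical-point drying, gold sputtering and scanning electron microscopy of tegument surfaces.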

For assay [5], the system named is Schistosoma mansoni. The assay can be described thus: Antischistosomal activity against adult female Schistosoma mansoni assessed as presence of peeling in dorsal region at 20 uM incubated for 24 to 48 hrs by scanning electron microscopy analysis. The following applies: time 24-48 hrs. Format: functional, organism-based. In outline:
as §3

Assay [6] deals with Schistosoma mansoni. Briefly: Antischistosomal activity against adult female Schistosoma mansoni assessed as presence of blisters in dorsal region at 20 uM incubated for 24 to 48 hrs by scanning electron microscopy analysis. Format: functional, organism-based. Conditions: time 24-48 hrs. In outline:
as §3

In assay [7] the test system is Schistosoma mansoni. The assay can be described thus: Antischistosomal activity against adult female Schistosoma mansoni assessed as presence of fissures in egg shell at 20 uM incubated for 24 to 48 hrs by scanning electron microscopy analysis. It counts as functional, organism-based. Conditions: time 24-48 hrs. In outline: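 Eggs released by couples kept 24 or 48 h with 20 μM GSK343 or 0.1% DMSO in supplemented RPMI were fixed in modified Karnovsky with osmium post-fix. They were dehydrated, critical-point dried, gold-coated and imaged by SEM; total egg area dimension was measured.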

The test system of assay [8] is Schistosoma mansoni. The assay can be described thus: Antischistosomal activity against juvenile Schistosoma mansoni assessed as presence of blisters in dorsal tegument at 20 to 50 uM incubated for 48 hrs by scanning electron microscopy analysis. Format: functional, organism-based. The following applies: dose 20-50 µM. In outline: (§4)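 Juvenile worms recovered by perfusion, five per well in supplemented RPMI (10% FBS, antibiotics, 37°C, 5% CO2), 2 h adaptation, then exposed 48 h to compound or 0.1% DMSO. Fixed in modified Karnovsky reagent (pH 7.4), washed in cacodylate buffer, post-fixed 1 h in 1% osmium tetroxide, ethanol-dehydrated, critical-point dried, gold-sputtered and imaged by scanning electron microscopy.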

In assay [9] the test system is Schistosoma mansoni. The assay can be described thus: Antischistosomal activity against juvenile Schistosoma mansoni assessed as damaged anterior region at 20 to 50 uM incubated for 48 hrs by scanning electron microscopy analysis. Format: functional, organism-based. The following applies: in the assay text read “at 50 uM” for “at 20 to 50 uM”. In outline: as §4

The test system of assay [10] is Schistosoma mansoni. Briefly: Antischistosomal activity against Schistosoma mansoni assessed as length of schistosomula at 20 uM incubated for 24 to 48 hrs by scanning electron microscopy analysis (reference value: […]). It counts as functional. Conditions: time 24-48 hrs. In outline:
as §2

Assay [11] concerns Schistosoma mansoni. Briefly: Antischistosomal activity against Schistosoma mansoni assessed as increased caspase 3/7 activity at 20 uM incubated for 48 hrs by Caspase 3/7 reagent based luminescence assay. Format: functional. Summed up:
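2,000 schistosomula per well were kept in supplemented M169 with 20 μM GSK343 or 0.1% DMSO for 48 h. Medium was replaced, reporter lysis buffer added, then Caspase-Glo 3/7 reagent for 3 h in the dark with agitation before reading luminescence. The negative control lacked reagent. Three experiments, each with 20,000 schistosomula.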

For assay [12], the system named is Schistosoma mansoni. The assay can be described thus: Induction of apoptosis in Schistosoma mansoni assessed as DNA fragmentation at 20 uM incubated for 72 hrs by TUNEL staining based inverted microscope analysis. It counts as functional, organism-based. Summed up:
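Schistosomula, 2,000 per well in supplemented M169 after 16 h pre-culture, exposed 72 h to compound or DMSO, then fixed 60 min, permeabilized and TUNEL-labelled for DNA strand breaks. Mounted with DAPI counterstain and imaged by ApoTome fluorescence microscopy at 40× objective.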

Assay [13] concerns Schistosoma mansoni. The assay can be described thus: Antischistosomal activity against Schistosoma mansoni assessed as increased H3K27ac level in schistosomula at 20 uM incubated for 48 hrs by Western blotting analysis. It counts as functional, organism-based. Summed up:
(§5)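 About 10,000 schistosomula were treated 48 h with 20 μM GSK343 or vehicle, then sonicated in Triton X-100 lysis buffer with PMSF and protease inhibitors. Supernatant nuclear extract (BCA-quantified, 10 μg) was run on 15% SDS-PAGE and blotted to nitrocellulose. Blots were probed with mark-specific monoclonal antibodies, then IRDye secondaries; infrared imaging was used and signals were normalized to total H3. t-test.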
(In western blotting, separated proteins are transferred to a membrane and probed.)

Assay [14] deals with Schistosoma mansoni. The assay can be described thus: Antischistosomal activity against Schistosoma mansoni assessed as increased H3K27me1 level in schistosomula at 20 uM incubated for 48 hrs by Western blotting analysis. It counts as functional, organism-based. Summed up:
as §5

The test system of assay [15] is Schistosoma mansoni. Briefly: Antischistosomal activity against female Schistosoma mansoni assessed as down-regulated ESP mRNA level at 20 uM incubated for 48 hrs by RT-qPCR analysis. Format: functional, organism-based. In outline: (§6)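 Schistosomula (supplemented M169) or adult worms (supplemented RPMI) were treated 48 h with 20 μM GSK343 or 0.1% DMSO at 37°C, 5% CO2. qPCR normalizer genes were chosen from RNA-seq data as those with TPM >1 and a treated/control ratio of 0.9–1.1 that were not differentially expressed. Relative expression was calculated by comparative Ct; significance by t-test.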
(In general: Real-time PCR tracks product formation cycle by cycle.)

For assay [16], the system named is Schistosoma mansoni. Briefly: Antischistosomal activity against female Schistosoma mansoni assessed as down-regulated EED mRNA level at 20 uM incubated for 48 hrs by RT-qPCR analysis. Format: functional, organism-based. Summed up:
as §6

The subject of assay [17] is Schistosoma mansoni. The assay can be described thus: Antischistosomal activity against Schistosoma mansoni assessed as down-regulated MEG-4 mRNA level in schistosomula at 20 uM incubated for 48 hrs by RT-qPCR analysis. Format: functional, organism-based. Summed up:
as §6

Assay [18] relates to Schistosoma mansoni. Briefly: Antischistosomal activity against Schistosoma mansoni assessed as down-regulated Val7 mRNA level in schistosomula at 20 uM incubated for 48 hrs by RT-qPCR analysis. It counts as functional, organism-based. In outline: as §6
Assay [19] deals with Schistosoma mansoni. Briefly: Antischistosomal activity against Schistosoma mansoni assessed as down-regulated FA binding protein mRNA level in schistosomula at 20 uM incubated for 48 hrs by RT-qPCR analysis. It counts as functional, organism-based. In outline:
as §6

In assay [20] the test system is Schistosoma mansoni. Briefly: Antischistosomal activity against Schistosoma mansoni assessed as down-regulated DNAse II protein mRNA level in schistosomula at 20 uM incubated for 48 hrs by RT-qPCR analysis. It counts as functional, organism-based. In outline:
as §6

Take `CCCc1cc(C)[nH]c(=O)c1CNC(=O)c1cc(-c2ccnc(N3CCN(C)CC3)c2)cc2c1cnn2C(C)C`: the Activity in assay [1] was ~40%; in assay [3], ~50%; in assay [10], 74 µm. For the same compound, in [2], the result was inactive. Besides, the result in [4], in [5], in assay [6], in assay [7], in [8] and in assay [9] was Active. Moreover, the outcome in [12], in assay [13], in [14], in [15], in [16] and in [17] was Active. In addition, the outcome in [18], in assay [19] and in assay [20] was Active. In assay [11], the “fold change (FC)” value is on record as 17.
